Bioassay records: PubChem, Broad Institute
The list is not random: actives were taken first. Their share in the collection is about 2.9%.
SIRT5 block – SIRT5 desuccinylase inhibitors, primary screen, biochemical, fluorescence imaging, single point, set 5 | Purified SirT5, succinyl-peptide AMC, trypsin-coupled fluorescence | 1.1% of 330,000 active | NAD-dependent protein deacylase sirtuin-5, mitochondrial (Homo sapiens), Q9NXA8 | inhibition, % at 15 µM | AID 652115, 2013; in the data active means inhibition above about 15%; inconclusive means no clear call, values can overlap the other calls
Target sequence (Q9NXA8 whole entry, looked up): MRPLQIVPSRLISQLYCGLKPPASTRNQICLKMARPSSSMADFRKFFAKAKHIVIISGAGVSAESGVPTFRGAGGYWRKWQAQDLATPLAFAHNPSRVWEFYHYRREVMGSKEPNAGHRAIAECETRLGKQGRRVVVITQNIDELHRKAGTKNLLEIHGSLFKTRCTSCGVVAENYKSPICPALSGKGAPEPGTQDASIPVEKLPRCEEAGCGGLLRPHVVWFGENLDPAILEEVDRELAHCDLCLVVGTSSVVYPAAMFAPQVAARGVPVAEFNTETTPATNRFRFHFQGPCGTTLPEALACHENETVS
S100A4 MyoIIA – inhibitors of S100A4-myosin IIA peptide binding, primary screen, biochemical, fluorescence polarization, TAMRA-MyoIIA peptide. Protein S100-A4 (Homo sapiens), P26447. inhibition, % at 10.7 µM. 0.14% of 360,000 active. AID 652163, 2013;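 active means mean inhibition of at least 70% across replicates, with every replicate also reaching that level; inconclusive means mean inhibition reaches 70% but some replicates fall short; inactive means mean inhibition below 70%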
Target sequence (P26447 whole entry, looked up): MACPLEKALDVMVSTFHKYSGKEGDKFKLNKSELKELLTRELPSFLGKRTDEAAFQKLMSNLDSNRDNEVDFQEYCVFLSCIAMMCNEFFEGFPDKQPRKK
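Material: human S100A4 monomer with TAMRA-labelled myosin IIA peptide; buffer or medium: HEPES pH 7.2 with CaCl2, KCl, NaCl, DTT, Triton; compound dosing: one concentration per compound; schedule: 5 min incubation before reading; benchmarks: neutral control DMSO, positive control TFP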
ERAP1 inh – human ERAP1 aminopeptidase inhibitors, primary screen, biochemical, single point, plate reader | 0.15% of 340,000 active | recombinant ERAP1, Leu-AMC fluorescence, 60 min | inhibition, % at 10.7 µM | AID 652197, 2013;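 active means mean replicate inhibition of at least 30%, or all replicates individually reaching that 30% level; inactive means mean below 30% and not every replicate reaching it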;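 further: 0% = neutral control wells and 100% = L-leucinethiol positive control wells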
CAL PDZ FP-1 – untagged CAL PDZ binding inhibitors, primary screen, biochemical, fluorescence polarization, HTS. Golgi-associated PDZ and coiled-coil motif-containing protein (Homo sapiens), Q9HD26. purified CAL PDZ, TMR-peptide fluorescence polarization, 1 h. inhibition, % at 24.9 µM. 0.92% of 300,000 active. AID 602252, 2012;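 active means mean inhibition of at least 30% with at least half of replicates also reaching 30%; inconclusive means no clear call, values can overlap the other calls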;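 further: 0% = DMSO neutral control and 100% = excess unlabeled competitor peptide PRC23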
DENV2 CPE – inhibitors of DENV2 cytopathic effect, primary screen, cell-based, plate reader, single concentration; DENV2-infected cells, cytopathic effect rescue; CPE inhibition, % at 9.99 µM; 1.7% of 350,000 active; AID 651640, 2012; in the data active means CPE inhibition above about 20%, passing the limit was not always enough; inconclusive means no clear call, values can overlap the other calls; tested in BHK-21 cells;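 further: 0% = median of neutral control wells and 100% = median of positive control wells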
CAL PDZ FP-2 – CAL PDZ peptide-binding inhibitors, primary screen, biochemical, fluorescence polarization, Cer-tagged CAL PDZ, HTS; Golgi-associated PDZ and coiled-coil motif-containing protein (Homo sapiens), Q9HD26; purified CAL PDZ, TMR-peptide fluorescence polarization, 1 h; inhibition, % at 20 µM; 0.02% of 330,000 active; AID 504414, 2011;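 active means highest replicate inhibition of at least 40%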;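 further: plate controls were DMSO neutral control wells for no effect and unlabeled competitor peptide control wells for full effect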
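System: purified tagged CAL PDZ domain construct (CerCALP). Schedule: 1 h incubation at room temperature before polarization reading. Medium: 25 mM sodium phosphate pH 7.4, 150 mM NaCl, TCEP, IgG, Thesit. Read-out: percent inhibition from loss of millipolarization. Measured by: FP readout, S and P plane fluorescence. Probe or stimulus: fluorescent TMR peptide probe.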
Starred values were filed as active, the others as inactive; u = inconclusive; x = not tested or not shown; ! = a repeat was not active.

SMILES | SIRT5 block | S100A4 MyoIIA | ERAP1 inh | CAL PDZ FP-1 | DENV2 CPE | CAL PDZ FP-2
COc1ccc(Nc2nc3ccc(OC)cc3s2)cc1 | 16* | -2 | 0 | 0 | 2 | 1
O=C1c2ccccc2C(=O)N1COc1ccc(S(=O)(=O)N2CCOCC2)cc1[N+](=O)[O-] | x | 2 | 2 | 50* | 0 | -1
Cc1ccc(S(=O)(=O)N(C)C[C@H]2Oc3ccc(NC(=O)Cc4ccccc4)cc3C(=O)N([C@H](C)CO)C[C@@H]2C)cc1 | -1 | 16 | -4 | x | 66* | x
CCCc1cc(=O)oc2cc(C)cc(OCC(=O)NCc3ccccn3)c12 | -16 | 0 | -1 | -2 | 3 | -2
O=C(C[C@@H]1C=C[C@@H](NC(=O)Cc2ccccn2)[C@@H](CO)O1)NCCc1ccncc1 | 0 | 0 | 2 | x | 6 | x
CCCNC(=O)N[C@H]1C=C[C@H](CC(=O)N2CCN(C)CC2)O[C@@H]1CO | 1 | 7 | 3 | x | 25* | x
C[C@H]1CN([C@@H](C)CO)S(=O)(=O)c2ccc(Br)cc2O[C@H]1CN(C)C(=O)Nc1ccccc1F | -1 | -1 | 4 | x | 5 | x
CC(=N)C1=C(O)CC(c2ccccc2)CC1=O (centres undefined) | -5 | -1 | -5 | x | -4 | -1
Cc1noc(C)c1S(=O)(=O)Nc1cccc2c1O[C@H](CN(C)S(=O)(=O)c1ccccc1)[C@H](C)CN([C@H](C)CO)C2=O | 0 | -16 | -3 | x | 54* | x
Cc1noc(C)c1NC(=O)N(C)C[C@@H]1Oc2ccc(NC(=O)CCCCCC(=O)Nc3ccccc3N)cc2CC(=O)N([C@H](C)CO)C[C@H]1C | x | 13 | -1 | x | -5 | x
CN(C)C(=O)C[C@H]1CC[C@H]2[C@@H](COc3ccc(NC(=O)C4CCC4)cc3C(=O)N2C)O1 | 2 | -6 | 0 | x | 12 | x
CCOCc1nnc(NC(=O)C2CC(=O)N(CCc3ccc(F)cc3)C2)s1 (centres undefined) | x | -2 | -5 | -5 | -2 | -3
O=C(CSc1nc(=O)n(CCCN2CCOCC2)c2c1CCCC2)Nc1cccc(Cl)c1 | -1 | 6 | 4 | -7 | 0 | -1
COc1ccc(S(=O)(=O)N(C)C[C@@H]2OCCCC[C@H](C)Oc3ccc(NC(=O)c4ccccc4)cc3C(=O)N([C@H](C)CO)C[C@@H]2C)cc1 | -2 | -2 | -4 | x | 44* | x
C=CCOc1c(Cl)cc(Cl)cc1S(=O)(=O)NCCO | x | -6 | 0 | -4 | 77* | 1
O=[N+]([O-])c1ccc(-c2nc3ccc([N+](=O)[O-])cc3[nH]2)cc1 | x | x | x | -1 | x | 0
CN1C[C@@H]2[C@H](c3ccccc31)[C@@H](CO)N2C(=O)C1CCCCC1 | -2 | -13 | 0 | x | -2 | x
COc1cccc(OC)c1OCCOc1ccc(C(=O)c2ccccc2)cc1 | 17* | 4 | -1 | -4 | 0 | -3
Cn1cc([N+](=O)[O-])c(C(=O)Nc2ccc(C3CCCCC3)cc2)n1 | -4 | -5 | 1 | -2 | 9 | -1
Cc1ccc(S(=O)(=O)N(C)C[C@@H]2Oc3ccc(NC(=O)Nc4c(C)noc4C)cc3C(=O)N([C@H](C)CO)C[C@@H]2C)cc1 | 16* | -7 | -5 | x | -3 | x
COc1ccc(NC(=O)N(C)C[C@H]2OCCCC[C@H](C)Oc3ccc(NS(=O)(=O)c4ccc(Cl)cc4)cc3C(=O)N([C@H](C)CO)C[C@@H]2C)cc1 | 1 | 9 | -4 | x | -8 | x
CO[C@@H]1CN(C)C(=O)c2ccc(NC(C)=O)cc2OC[C@@H](C)N(C(=O)CN2CCOCC2)C[C@@H]1C | -1 | 14 | -1 | x | 28* | x
COCCCn1c(C(=O)Nc2ccc3c(c2)OCO3)cc2c(=O)n3ccccc3nc21 | -3 | -3 | 3 | -2 | -3 | 1
COc1ccc(C(=O)NCc2cc(C(C)C)no2)cc1OC1CCN(C(C)C)CC1 | -7 | 1 | 0 | x | 2 | 0
Cc1ccc(-c2ccc([C@H]3[C@@H](CO)N4CCCCN(S(=O)(=O)c5cccc(C)c5)C[C@@H]34)cc2)cc1 | -3 | 3 | 3 | x | 4 | x
SMILES | SIRT5 block | S100A4 MyoIIA | ERAP1 inh | CAL PDZ FP-1 | DENV2 CPE | CAL PDZ FP-2
C[C@H](CO)N1C[C@H](C)[C@@H](CN(C)Cc2ccc(Oc3ccccc3)cc2)Oc2cc(Br)ccc2S1(=O)=O | -2 | 0 | 3 | x | 25*! | x
Cc1ccc(S(=O)(=O)Nc2ccc3c(c2)C(=O)N([C@H](C)CO)C[C@H](C)[C@H](CN(C)Cc2ccc(C(F)(F)F)cc2)OCCCC[C@@H](C)O3)cc1 | 8 | 3 | 2 | x | 26* | x
Cc1ccccc1-c1ccc(C2[C@H]3CNC[C@@H]2N3S(=O)(=O)c2ccc(Cl)cc2)cc1 (some centres undefined) | 0 | -12 | 2 | x | -6 | x
C[C@@H]1CN([C@@H](C)CO)C(=O)c2cccc(NS(=O)(=O)c3ccc(Cl)cc3)c2O[C@@H]1CN(C)S(=O)(=O)c1ccc(Cl)cc1 | 4 | -5 | 0 | x | -3 | x
COc1cc(Nc2ncc3c(n2)CCN(C(=O)Nc2ccc(C(C)C)cc2)C3)cc(OC)c1OC | 18* | -5 | 1 | x | -9 | x
Cc1ccc(S(=O)(=O)NCC[C@H]2CC[C@@H](NC(=O)Nc3ccccc3F)[C@H](CO)O2)cc1 | 4 | 1 | 3 | x | 20* | x
COc1cccc(NC(=O)N2CC(=O)N3[C@H](CO)[C@@H](c4ccc(Br)cc4)[C@@H]3C2)c1 | 2 | -7 | 1 | x | -14 | x
CN=C(Nc1cc(C)nn1CCC#N)c1ccc(F)cc1 | 0 | -3 | -3 | -1 | -1 | -1
N#Cc1c(Nc2ccccc2)[n+]([O-])c2ccc(Cl)cc2[n+]1[O-] | 2 | -2 | -2 | -7 | 21* | -1
O=C(C1CCCC1)N1CC(=O)N2[C@@H](CO)[C@H](c3ccc(C#CCc4ccccc4)cc3)[C@@H]2C1 | 4 | 8 | 0 | x | -21 | x
